Data taken from ChEMBL document CHEMBL5352422, “Development of l-Dopa-containing diketopiperazines as blood-brain barrier shuttle” (Eur J Med Chem, 2022).
The source made the active and inactive calls. The calls are words filed in the database; no cut-off is given here.

Tests used:
[1] = Genotoxicity in human Lymphocyte assessed as micronuclei formation measured per 1000 cells at 10 nM incubated for 72 hrs giemsa staining based analysis (reference value: 4.5 to 17.9); format: toxicity, cell-based; conditions: 0.01 µM
Procedure, shortened: (§1)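 Human whole-blood lymphocyte cultures with phytohemagglutinin, incubated with compound for 72 h at 37 °C. Cytochalasin B added at 44 h. Cells fixed in ice-cold methanol/acetic acid 1:1, cytospun, Giemsa-stained. At least 1000 binucleated lymphocytes per concentration scored for micronuclei by one observer.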

[2] = tested on: PC-12; experiment: Upregulation of GCLM expression in MPP+ induced rat PC-12 cells at 100 nM pretreated with compound for 24 hrs followed by MPP+ stimulation and measured after 6 hrs; format: functional, cell-based; conditions: time 30.0 hrs
Procedure, shortened: (§2)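 PC12 cells pretreated 24 h with compound, then exposed to 25 μM MPP+ for 6 h. mRNA quantified by real-time PCR (95 °C 3 min, then 40 cycles of 95 °C 10 s and 62 °C 30 s), samples in triplicate. Values normalized to β-actin, expressed as 2^-ΔΔCt with untreated cells set to 1.0. n = 3.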

[3] = tested on: PC-12; experiment: Upregulation of GR expression in MPP+ induced rat PC-12 cells at 100 nM pretreated with compound for 24 hrs followed by MPP+ stimulation and measured after 6 hrs; format: functional, cell-based; conditions: time 30.0 hrs; procedure, shortened: as §2
[4] = tested on: PC-12; experiment: Upregulation of GSTA-2 expression in MPP+ induced rat PC-12 cells at 100 nM pretreated with compound for 24 hrs followed by MPP+ stimulation and measured after 6 hrs; format: functional, cell-based; conditions: time 30.0 hrs; procedure, shortened: as §2
[5] = tested on: PC-12; experiment: Upregulation of Gpx expression in MPP+ induced rat PC-12 cells at 100 nM pretreated with compound for 24 hrs followed by MPP+ stimulation and measured after 6 hrs; format: functional, cell-based; conditions: time 30.0 hrs; procedure, shortened: as §2
[6] = tested on: PC-12; experiment: Upregulation of xCT expression in MPP+ induced rat PC-12 cells at 100 nM pretreated with compound for 24 hrs followed by MPP+ stimulation and measured after 6 hrs; format: functional, cell-based; conditions: time 30.0 hrs; procedure, shortened: as §2
[7] = Antioxidant activity against rat Cerebral cortex cell assessed as trolox equivalent of total antioxidant capacity at 50 nM incubated for 24 hrs (14.7 to 27.5 mmolequiv/L ); format: functional, Cerebral cortex neuron
[8] = Antioxidant activity against Primary human whole blood cell assessed as trolox equivalent of total antioxidant capacity at 50 nM incubated for 24 hrs (19.3 to 32.5 mmolequiv/L ); format: functional
[9] = Antioxidant activity against rat Cerebral cortex cell assessed as H2O2 equivalent of total oxidative stress at 50 nM incubated for 24 hrs (0.7 to 2.3 micromolequiv/L); format: functional, Cerebral cortex neuron
[10] = Antioxidant activity against rat Cerebral cortex cell assessed as H2O2 equivalent of total oxidative stress at 500 nM incubated for 24 hrs (0.7 to 2.3 micromolequiv/L); format: functional, Cerebral cortex neuron
[11] = Induction of DNA damage in rat Cerebral cortex cell assessed as 8-OH-dG adducts formation at 100 nM incubated for 24 hrs by […] (reference value: 0.14 to 1.92 pg/ml); format: functional, Cerebral cortex neuron
[12] = Induction of DNA damage in rat Cerebral cortex cell assessed as 8-OH-dG adducts formation at 250 nM incubated for 24 hrs by […] (reference value: 0.14 to 1.92 pg/ml); format: functional, Cerebral cortex neuron
[13] = Induction of DNA damage in Primary human whole blood cell assessed as 8-OH-dG adducts formation at 10 nM incubated for 24 hrs by […] (reference value: 0.12 to 2.21 pg/ml); format: functional
[14] = Induction of DNA damage in Primary human whole blood cell assessed as 8-OH-dG adducts formation at 50 nM incubated for 24 hrs by […] (reference value: 0.12 to 2.21 pg/ml); format: functional
[15] = Induction of DNA damage in Primary human whole blood cell assessed as total DNA damage score at 10 nM incubated for 24 hrs by Comet assay (reference value: 35.4 to 77.9); format: functional
[16] = Induction of DNA damage in Primary human whole blood cell assessed as total DNA damage score at 50 nM incubated for 24 hrs by Comet assay (reference value: 35.4 to 77.9); format: functional
[17] = Induction of DNA damage in Primary human whole blood cell assessed as total DNA damage score at 500 nM incubated for 24 hrs by Comet assay (reference value: 35.4 to 77.9); format: functional
[18] = Genotoxicity in human Lymphocyte assessed as sister chromatid exchange measured per cells at 50 nM incubated for 72 hrs giemsa staining based fluorescence method (reference value: 6.6 to 14.3); format: toxicity, cell-based; conditions: 0.05 µM
[19] = Genotoxicity in human Lymphocyte assessed as micronuclei formation measured per 1000 cells at 50 nM incubated for 72 hrs giemsa staining based analysis (reference value: 4.5 to 17.9); format: toxicity, cell-based; conditions: 0.05 µM; procedure, shortened: as §1
[20] = Genotoxicity in human Lymphocyte assessed as micronuclei formation measured per 1000 cells at 250 nM incubated for 72 hrs giemsa staining based analysis (reference value: 4.5 to 17.9); format: toxicity, cell-based; conditions: 0.25 µM; procedure, shortened: as §1
[21] = Genotoxicity in human Lymphocyte assessed as micronuclei formation measured per 1000 cells at 500 nM incubated for 72 hrs giemsa staining based analysis (reference value: 4.5 to 17.9); format: toxicity, cell-based; conditions: 0.5 µM; procedure, shortened: as §1
[22] = Stability of the compound in stimulated gastric fluid at 10 mg/ml pepsin by measuring half life measured upto 60 mins by HPLC analysis; format: ADME; conditions: simulated gastric fluid with pepsin
Procedure, shortened: (§3)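 USP simulated gastric fluid containing pepsin, preheated, in a 37 °C shaking water bath. Samples at 0, 15, 30 and 60 min were deproteinized with ice-cold acetonitrile containing 0.5% formic acid, centrifuged at 4 °C, filtered and analyzed by HPLC. Means of three experiments.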

[23] = Stability of the compound in stimulated gastric fluid at 40 mg/ml pepsin by measuring half life measured upto 60 mins by HPLC analysis; format: ADME; conditions: simulated gastric fluid with pepsin; procedure, shortened: as §3
[24] = Stability of the compound in stimulated intestinal fluid at 40 mg/ml pancreatin by measuring half life measured upto 180 mins by HPLC analysis; format: ADME; conditions: simulated intestinal fluid with pancreatin
Procedure, shortened: (§4)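 USP simulated intestinal fluid containing pancreatin, in a 37 °C shaking water bath. Samples at 0, 60, 120 and 180 min were quenched with ice-cold acetonitrile containing 0.5% formic acid, centrifuged at 4 °C for 10 min, filtered and analyzed by HPLC. Means of three experiments ± SD.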

[25] = Stability of the compound in hydrochloric acid buffer assessed as chemical hydrolysis by measuring observed rate constant at pH 1.2; format: physicochemical
Procedure, shortened: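 Chemical hydrolysis at 37 °C in hydrochloric acid buffer pH 1.2 or phosphate buffer pH 7.4. Remaining compound followed by HPLC with UV detection. t1/2 and k_obs are means of three experiments ± SD.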

[26] = Stability of the compound in stimulated intestinal fluid at 40 mg/ml pancreatin by measuring observed rate constant measured upto 180 mins by HPLC analysis; format: ADME; conditions: simulated gi fluid, 3 h; procedure, shortened: as §4
[27] = Apparent permeability of the compound across apical side to basolateral side in human Caco-2 cells measured upto 180 mins by HPLC analysis; format: ADME, cell-based
[28] = Cytotoxicity against Primary human whole blood cell at 10 to 500 nM incubated for 24 hrs by LDH assay; format: toxicity, cell-based; conditions: 0.5 µM, dose 10-500 nM
Procedure, shortened: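 Rat fetal cortical neuron or human whole-blood cultures treated 24 h at 37 °C with aqueous compound at 10–500 nM. LDH released into 100 µL of medium measured by kit as the rate of NAD+ reduction (lactate to pyruvate), absorbance increase at 490 nm. Mitomycin C 10^-7 M as positive control; four independent experiments.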

half-life [22] [h]	half-life [23] [h]	Kobs [25] [h⁻¹]	Papp A→B at 3 h [27] [×10⁻⁶ cm/s]	Structure (SMILES)	Activity [1]	Activity [7] [mmolequiv/L]	Activity [8] [mmolequiv/L]	Activity [9] [umolequiv/L]	Activity [10] [umolequiv/L]	Activity [11] [pg/mL]	Activity [12] [pg/mL]	Activity [13] [pg/mL]	Activity [14] [pg/mL]	Activity [15]	Activity [16]	Activity [17]	Activity [18]	Activity [19]	Activity [20]	Activity [21]	other results
91	57.1	0.005	17.4	C#CCSC[C@H]1NC(=O)[C@H](Cc2ccc(OC(C)=O)c(OC(C)=O)c2)NC1=O	4.6	15.5	19.5	0.6	0.6	0.14	0.14	0.12	0.11	36	35.8	36.3	6.8	4.8	5.1	5.1	Activity [2]: Active; Activity [3]: Active; Activity [4]: Active; Activity [5]: Active; Activity [6]: Active; half-life [24]: 2.57 h; Kobs [26]: 0.27 h⁻¹; Activity [28]: Non-Toxic
24.2	22.4	0.037	7.5	C=CCSC[C@H]1NC(=O)[C@H](Cc2ccc(OC(C)=O)c(OC(C)=O)c2)NC1=O	4.7	14.3	19.4	0.7	0.7	0.15	0.15	0.12	0.12	35	35.7	36.1	6.7	4.9	5.2	5.2	Activity [28]: Non-Toxic
